Only some compounds are listed: those with a hit (about 3% of all), similar ones and a draw of the others.
Kir21 inh – inhibitors of mouse Kir2.1 inward-rectifier potassium channel | hit rate 0.85% among 310,000 | B-score at 10 µM | HEK293-Kir2.1, FluxOR thallium flux fluorescence; active compounds read low | AID 1672;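 active = fluorescence ratio B-score at or below minus 3 SD of library scores, with starting-brightness B-score within 2 SD, cut at about -4.2 in these data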;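 note: channel flux triggered by added potassium and thallium sulfate stimulus; B-score of peak minus minimum fluorescence over baseline after thallium stimulus; more negative B-score means stronger Kir2.1 block with less thallium influx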
Target sequence (P35561 whole entry, looked up): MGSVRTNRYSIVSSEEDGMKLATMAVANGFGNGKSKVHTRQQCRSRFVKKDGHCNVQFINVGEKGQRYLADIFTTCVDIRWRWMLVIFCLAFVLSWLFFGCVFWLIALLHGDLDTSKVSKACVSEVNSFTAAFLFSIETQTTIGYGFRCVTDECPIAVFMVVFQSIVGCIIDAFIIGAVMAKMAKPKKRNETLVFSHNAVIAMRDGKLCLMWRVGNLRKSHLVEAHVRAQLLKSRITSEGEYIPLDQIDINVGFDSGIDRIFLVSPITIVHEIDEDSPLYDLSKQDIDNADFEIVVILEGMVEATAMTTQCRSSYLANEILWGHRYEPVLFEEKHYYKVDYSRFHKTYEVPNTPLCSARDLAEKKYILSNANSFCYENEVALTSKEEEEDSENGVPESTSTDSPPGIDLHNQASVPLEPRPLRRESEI
ANO1 block – inhibitors of mouse TMEM16A calcium-activated chloride channel; HEK293 TMEM16A/YFP iodide influx fluorescence, ionomycin; normalized B-score (activity score, 25-100; higher = stronger inhibition) at 10 µM; AID 588511; hit rate 1.2% among 310,000;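 active = ratio plate-corrected score three or more library SD toward inhibition, starting fluorescence score within five deviations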;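 note: score derived from kinetic fluorescence span divided by baseline fluorescence per well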
FID counter – fluorescent intercalator displacement, NS3 helicase counter-screen; AID 1845; inhibition, % at 7.9 µM; DNA fluorescent intercalator displacement, fluorescence; hit rate 0.17% among 290,000; in the data active = inhibition above about 37%;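 note: 0% = vehicle and 100% = reference compound; higher means more ethidium bromide displaced from hairpin DNA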
SR-BI uptake up – activators of SR-BI mediated HDL lipid uptake; CHO ldlA[mSR-BI] cells, DiI-HDL uptake fluorescence, 3 h; 100 = double the neutral-control signal; activation, % at 12.5 µM; hit rate 0.096% among 320,000; AID 504775;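 active = mean replicate activation of at least 60% and every replicate at or above 60%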;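 note: 0% = median plate neutral-control signal and 100% = twice that signal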
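Material: SR-BI-overexpressing, LDLR-lacking CHO cells | Dosing: Single compound concentration, delivered by pin transfer | Probe or stimulus: Labelled HDL, 10 µg/mL | Signal: Bottom-read cell fluorescence after medium removal, ex 550/em 595 nm | Schedule: 3 h, 37 °C | Evaluation: HDL uptake via cellular fluorescence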
SR-BI HDL uptake – mouse SR-BI HDL lipid transfer inhibition | inhibition, % at 12.5 µM | hit rate 0.96% among 320,000 | AID 488896 | ldlA[mSR-BI] CHO cells, DiI-HDL uptake fluorescence, 3 h | Q61009;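 active = mean replicate inhibition of at least 70% and a set share of replicates each scoring 70 or more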;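 note: 0% = median of neutral control wells and 100% = median of positive control wells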
TMEM16A act – mouse TMEM16A channel activation, primary screen. Q8BHY3. HEK293 TMEM16A/YFP-H148Q/I152L, iodide quench fluorescence; active compounds read low. B-score at 10 µM. hit rate 0.3% among 340,000. AID 623877;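 active = fluorescence-ratio B-score plate-corrected deviation score at least 3 library SD below zero, with starting fluorescence score within 5 deviations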;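 note: channel opened by trigger with iodide after compound preincubation; score built on the fluorescence ratio of max minus min over baseline; more negative score means more quench and so TMEM16A activation or potentiation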
TMEM16A reconf – re-confirmation of mouse TMEM16A chloride channel inhibitors; shares compounds with ANO1 block; HEK293 TMEM16A/YFP-H148Q, iodide quench fluorescence; ionomycin added to raise cell calcium; inhibition, % at 10 µM; hit rate 39% among 2,300;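 active = mean duplicate percent inhibition, scaled so buffer wells are 0 and the reference blocker 100, over three buffer SD above buffer mean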
HEK293 Ca mobil – calcium mobilization counter-screen hit for TMEM16A inhibitor series; TMEM16A/YFP HEK293, Fluo4 calcium mobilization; hit rate 2% among 2,300; AID 652231; calcium response (% of ionomycin), % at 10 µM; shares compounds with ANO1 block;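 active = duplicate-averaged calcium signal over 20% of the ionomycin maximum, relative to buffer baseline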;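 note: each well's signal is peak minus trough fluorescence divided by its pre-addition baseline; 0% = buffer wells and 100% = ionomycin wells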
YFP-HEK293 quench – acts in parental YFP-HEK293 cells lacking TMEM16A, counter-screen; YFP ratio F(max-min)/F0 at 10 µM; shares compounds with ANO1 block; 2,300 tested, under 10 active; AID 652233; iodide YFP quench, ionomycin;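 active = yellow fluorescent protein signal ratio exceeding the buffer control mean by over 5 SD of those controls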;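 note: ratio is mean of duplicate wells from kinetic YFP trace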
ClC-1 inh – rat ClC-1 inhibition, TMEM16A specificity screen; 2,300 tested, under 10 active; CHO ClC-1-YFP, iodide influx fluorescence quench; iodide control reads 0, buffer control 100; ratio percent, % at 10 µM; shares compounds with ANO1 block;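 active = duplicate-mean ratio percent above the mean of iodide-only control wells, which defines zero, plus 5 of their SD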;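 note: higher percent means stronger block of ClC-1 iodide influx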
The depositor's hits bear a star; i = inactive; x = no result shown.

SMILES | Kir21 inh | ANO1 block | FID counter | SR-BI uptake up | SR-BI HDL uptake | TMEM16A act | TMEM16A reconf | HEK293 Ca mobil | YFP-HEK293 quench | ClC-1 inh
CCOC(=O)/C(=C\c1ccccc1)C(=O)c1cc(C(C)=O)c(Nc2ccccc2)s1 | -0.43 | i | 0 | -30 | 30 | i | x | x | x | x
O=C(C1CCC1)N1CCc2cc(S(=O)(=O)N3CCN(c4ccccn4)CC3)ccc21 | 0.01 | i | -20 | 3 | -3 | i | i | i | -1.2 | -4
O=C1c2ccccc2S(=O)(=O)c2cc(C(=O)N3CCN(c4ccc(Cl)cn4)CC3)ccc21 | 1.5 | i | x | 1 | -1 | i | x | x | x | x
CC(C)CC(=O)c1c[nH]c(C(=O)NCCCN2CCOCC2)c1 | -0.09 | 25* | 2 | -18 | 18 | i | i | i | -0.99 | -10
COc1ccc(C(=O)/C=C2\C(=O)Nc3ccc(Br)cc32)cc1 | x | x | x | -56 | 56 | i | x | x | x | x
CCOc1ccc(NS(=O)(=O)c2ccc(NC(=S)NC(=O)C(C)C)cc2)cc1 | 1.9 | i | -9 | -9 | 9 | i | x | x | x | x
Cc1ccc(C)c(S(=O)(=O)C(C#N)c2nc3ccccc3nc2N2CC(C)OC(C)C2)c1 (stereo unspecified) | 0.37 | 25* | -21 | x | x | i | 18%* | i | -1 | -18
COc1ccc(NC(=S)N(CCCOC(C)C)C2CCN(C(C)=O)CC2)cc1Cl | -0.72 | i | -23 | 13 | -13 | i | x | x | x | x
Cc1ccc(-c2ccc(S(=O)(=O)N3CCN(C)CC3)cc2)cc1 | -1.1 | 100* | 9 | -3 | 3 | i | i | i | -0.85 | -10
CCOC(=O)c1c(NC(=O)C(C)N2CCN(C(=O)c3ccco3)CC2)sc2c1CCCC2 (stereo unspecified) | 0.09 | 25* | -24 | -24 | 24 | i | i | i | -1.2 | -13
CCC1CCCCN1C1Sc2ccc(C(=O)OC)cc2NC1=O (stereo unspecified) | 2 | 25* | 6 | -7 | 7 | i | i | i | -1.2 | -9
CCN(CC)CCNC(=O)CS(=O)Cc1nc(-c2ccc(C)cc2)oc1C (stereo unspecified) | -0.27 | i | 20 | 4 | -4 | i | i | i | -0.92 | -8
Cn1cc(/C=N/NC(=O)c2ccccc2O)c2ccccc21 | -0.45 | i | -3 | -18 | 18 | i | x | x | x | x
CCOC(=O)C(CCC(=O)O)(CCC(C)C)c1csc(N)n1 (stereo unspecified) | -0.68 | 100* | -7 | 3 | -3 | i | i | i | -0.97 | -14
Cc1ccc(C(C)NC(=O)c2ccc3c(c2)OCO3)cc1C (stereo unspecified) | 1.1 | i | -13 | x | -15 | i | x | x | x | x
COc1ccc(NC(=O)N2CCN(C(=O)c3ccco3)CC2)c(OC)c1 | 0.2 | i | -6 | x | -14 | i | x | x | x | x
COc1cccc(C2CC(c3cccs3)Nc3ncnn32)c1 (stereo unspecified) | 1.1 | 25* | -13 | -8 | 8 | i | i | i | -0.9 | -6
C=C(C)C1CC=C(C)/C(=N/NC(=O)CNc2ccc(OCC)cc2)C1 (stereo unspecified) | 0.76 | 25* | -10 | 23 | -23 | i | i | i | -1.1 | 0
CCOC(=O)C1=C(c2cccc(Oc3ccccc3)c2)NC(=S)NC1C (stereo unspecified) | x | 100* | -19 | -64 | 64 | i | i | i | -1.2 | -6
O=C(/C(=C/c1ccc(Cl)cc1)c1nc2ccccc2[nH]1)c1cccs1 | -1.2 | i | -7 | -15 | 15 | i | x | x | x | x
CCOC(=O)c1ccc(NC(=O)c2ccc(CN3CCc4ccccc4C3)cc2)cc1 | 0.36 | 100* | 9 | -62 | 62 | i | 16%* | i | -1.1 | -8
C=CCN(C(C(=O)OC)C(C)C)S(=O)(=O)CCNCc1ccccc1 (stereo unspecified) | x | x | x | 24 | -24 | i | x | x | x | x
CCNC(=O)c1c(NC(=O)C2COc3ccccc3O2)sc2c1CCCC2 (stereo unspecified) | -0.4 | i | 0 | -28 | 28 | i | x | x | x | x
COC(=O)c1ccccc1NC(=O)C1CCN(c2ncnc3c2nc2n3CCCCC2)CC1 | -2.3 | 100* | -39 | -12 | 12 | i | i | i | -1.1 | -8
CCCc1ccc2oc(C(=O)NCc3nnc(C)o3)c(C)c2c1 | 0.26 | i | -39 | -6 | 6 | i | x | x | x | x
SMILES | Kir21 inh | ANO1 block | FID counter | SR-BI uptake up | SR-BI HDL uptake | TMEM16A act | TMEM16A reconf | HEK293 Ca mobil | YFP-HEK293 quench | ClC-1 inh
Cc1noc(C)c1C(=O)Nc1nc2ccc(Cl)cc2s1 | 1.1 | i | -15 | -15 | 15 | i | x | x | x | x
Cc1ccc(C)c(NC(=O)CSc2nc3nc(-c4cccs4)cc(C(F)(F)F)c3c(=O)[nH]2)c1 | -0.04 | i | -13 | -3 | 3 | i | x | x | x | x
COc1ccc(Cn2nnnc2C(c2cccs2)N2CCCCCC2)cc1 (stereo unspecified) | -0.89 | 100* | -18 | -20 | 20 | i | i | i | -0.98 | -9
CCCOC(=O)/C(C(N)=NCc1ccccc1)=C(\O)OCCC | -2.6 | 100* | -20 | -18 | 18 | i | i | i | -0.87 | -10
COc1ccc(S(=O)(=O)N2CCCCCC2)cc1N(C)S(=O)(=O)c1ccc(C)cc1 | -1.2 | 100* | -9 | -39 | 39 | i | i | i | -1.2 | -6
Nc1ccc(S(=O)(=O)N2CCc3ccccc32)cc1 | -0.7 | i | -1 | 3 | -3 | i | x | x | x | x
CC(C)(C)c1ccc(C(=O)Nc2cccc3ncccc23)cc1 | -1.9 | i | -39 | -21 | 21 | i | 30%* | i | -1.4 | -14
Cc1cc(=O)[nH]c(Nc2c(C)n(C)n(-c3ccccc3)c2=O)n1 | 0.77 | i | 3 | 0 | 0 | i | x | x | x | x
c1ccc2c(c1)oc1c(Nc3ccc4c(c3)OCCO4)ncnc12 | 1.8 | 25* | -13 | -12 | 12 | i | i | i | -0.92 | 3
